As usually defined, the Ki is the equilibrium dissociation constant of an inhibitor or competing ligand from its target. The inhibition is the drop in the measured response relative to a control, in per cent.

The structures appear in SMILES notation.

Experimental findings from ChEMBL document CHEMBL3588770, “Novel spirohydantoin derivative as a potent multireceptor-active antipsychotic and antidepressant agent” (Bioorg Med Chem, 2015) are described below.

The target of test [1] is 5-hydroxytryptamine receptor 2A (Rattus norvegicus, UniProt P14842). Kind of test: Displacement of [3H]ketanserin from 5-HT2A receptor in rat cortical membrane by liquid scintillation analysis. The format is cell membranes. In outline: (§1)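 Native rat membranes were used: hippocampus with [3H]-8-OH-DPAT (170 Ci/mmol) and 5-HT for non-specific binding; cortex with [3H]-ketanserin (88.0 Ci/mmol) and methysergide; hypothalamus with [3H]-5-CT (34.5 Ci/mmol) and 5-HT. Compounds were tested in triplicate at 7–8 concentrations (10⁻¹¹–10⁻⁴ M). Read-out was liquid scintillation counting. Ki came from nonlinear regression with Cheng-Prusoff, as the mean of at least two experiments.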
A general note: Displacement assays read how much labelled ligand stays bound in the presence of the test substance.

For test [2], the target named is T1, Alpha-2C adrenergic receptor (Homo sapiens) (UniProt P18825).
T1 sequence (whole entry): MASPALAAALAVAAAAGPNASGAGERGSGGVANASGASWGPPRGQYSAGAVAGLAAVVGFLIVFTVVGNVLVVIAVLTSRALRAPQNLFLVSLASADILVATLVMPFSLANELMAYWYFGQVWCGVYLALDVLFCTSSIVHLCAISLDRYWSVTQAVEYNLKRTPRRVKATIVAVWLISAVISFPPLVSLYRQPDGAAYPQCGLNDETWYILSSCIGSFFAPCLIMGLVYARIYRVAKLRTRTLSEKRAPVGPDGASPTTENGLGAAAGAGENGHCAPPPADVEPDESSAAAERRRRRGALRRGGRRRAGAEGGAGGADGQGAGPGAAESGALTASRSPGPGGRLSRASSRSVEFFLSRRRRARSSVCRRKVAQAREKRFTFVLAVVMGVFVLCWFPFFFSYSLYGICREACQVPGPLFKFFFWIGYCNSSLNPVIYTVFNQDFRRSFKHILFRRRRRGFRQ
Put plainly: Displacement of [3H]RX821002 from human alpha2C adrenergic receptor expressed in CHO cells at 1 uM by scintillation counting analysis. The format is cell-based. In outline: (§2)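 Extended binding screen run by a contract lab. Receptors were cloned human: 5-HT1A, 5-HT2A, 5-HT2C and H1 in HEK-293 cells; D1, α1, α2C and M3 in CHO cells; 5-HT6/7 and D2/3/4 in CHO cells. Radioligand displacement was done at a single 1.0E-06 concentration in duplicate. Results are mean % inhibition of control specific binding.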

The target in test [3] is 5-hydroxytryptamine receptor 7 (Homo sapiens) (UniProt P34969). Put plainly: Displacement of [3H]LSD from human 5HT7 receptor expressed in CHO cells at 1 uM by scintillation counting analysis. The test is classed as cell-based. The essentials:
as §2

The target of test [4] is D(1A) dopamine receptor (Homo sapiens) (UniProt P21728). Kind of test: Displacement of [3H]SCH23390 from human D1 receptor expressed in CHO cells at 1 uM by scintillation counting analysis. The format is cell-based. In outline: as §2
Test [5] deals with D(3) dopamine receptor (Homo sapiens) (UniProt P35462). Put plainly: Displacement of [3H]methylspiperione from human D3 receptor expressed in CHO cells at 1 uM by scintillation counting analysis. The format is cell-based. The essentials: as §2
Test [6] deals with 5-hydroxytryptamine receptor 2A (Homo sapiens) (UniProt P28223). Kind of test: Displacement of [3H]ketanserin from human cloned 5HT2A receptor expressed in HEK293 cells at 1uM by scintillation counting analysis. The format is cell-based. In outline: as §2
Test [7] deals with D(2) dopamine receptor (Rattus norvegicus, UniProt P61169). Put plainly: Displacement of [3H]spiperone from D2 receptor in rat striatum by liquid scintillation counting analysis. The essentials: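 Rat striatal membranes with [3H]-spiperone. Compounds were tested in triplicate at 7–8 concentrations (10⁻¹¹–10⁻⁴). Ki values were calculated.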
Test [8] concerns the target 5-hydroxytryptamine receptor 6 (Homo sapiens) (UniProt P50406). Put plainly: Displacement of [3H]LSD from human 5HT6 receptor expressed in CHO cells at 1 uM by scintillation counting analysis. The format is cell-based. The essentials: as §2
The target in test [9] is T2, D(4) dopamine receptor (Homo sapiens) (UniProt P21917).
T2 sequence (whole entry): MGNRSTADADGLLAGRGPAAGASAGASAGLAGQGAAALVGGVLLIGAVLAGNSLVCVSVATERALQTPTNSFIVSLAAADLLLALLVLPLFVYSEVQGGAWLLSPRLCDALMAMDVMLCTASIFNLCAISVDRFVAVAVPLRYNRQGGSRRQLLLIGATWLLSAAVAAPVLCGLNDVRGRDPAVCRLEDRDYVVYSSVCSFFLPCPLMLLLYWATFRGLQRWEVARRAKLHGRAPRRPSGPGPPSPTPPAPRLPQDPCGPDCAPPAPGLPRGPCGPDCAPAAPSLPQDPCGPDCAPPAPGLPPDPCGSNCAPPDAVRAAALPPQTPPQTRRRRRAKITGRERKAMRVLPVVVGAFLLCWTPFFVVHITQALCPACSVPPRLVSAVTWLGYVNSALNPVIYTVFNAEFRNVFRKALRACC
Put plainly: Displacement of [3H]methylspiperione from human D4 receptor expressed in CHO cells at 1 uM by scintillation counting analysis. The format is cell-based. In outline: as §2

Test [10] concerns the target T3, 5-hydroxytryptamine receptor 1A (Homo sapiens) (UniProt P08908).
T3 sequence (whole entry): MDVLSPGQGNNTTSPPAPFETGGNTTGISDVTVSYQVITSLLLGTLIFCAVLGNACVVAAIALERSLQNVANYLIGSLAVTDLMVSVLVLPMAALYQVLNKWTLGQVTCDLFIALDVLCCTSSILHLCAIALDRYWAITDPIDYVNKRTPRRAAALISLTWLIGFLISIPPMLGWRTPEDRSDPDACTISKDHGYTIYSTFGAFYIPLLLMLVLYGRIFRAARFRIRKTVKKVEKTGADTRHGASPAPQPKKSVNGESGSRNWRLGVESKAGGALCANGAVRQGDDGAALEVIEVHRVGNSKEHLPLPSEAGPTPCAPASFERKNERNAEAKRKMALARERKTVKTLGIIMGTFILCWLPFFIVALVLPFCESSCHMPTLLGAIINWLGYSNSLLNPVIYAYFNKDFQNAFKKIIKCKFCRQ
Kind of test: Displacement of [3H]-8-OH-DPAT from human cloned 5HT1A receptor expressed in HEK293 cells at 1 uM by scintillation counting analysis. The format is cell-based. The essentials: as §2

The target of test [11] is Histamine H1 receptor (Homo sapiens) (UniProt P35367). Kind of test: Displacement of [3H]-pyrilamine from human cloned H1 receptor expressed in HEK293 cells at 1 uM by scintillation counting analysis. The format is cell-based. The essentials: as §2
In test [12] the target is T4, 5-hydroxytryptamine receptor 1A (Rattus norvegicus, UniProt P19327).
T4 sequence (P19327 whole entry): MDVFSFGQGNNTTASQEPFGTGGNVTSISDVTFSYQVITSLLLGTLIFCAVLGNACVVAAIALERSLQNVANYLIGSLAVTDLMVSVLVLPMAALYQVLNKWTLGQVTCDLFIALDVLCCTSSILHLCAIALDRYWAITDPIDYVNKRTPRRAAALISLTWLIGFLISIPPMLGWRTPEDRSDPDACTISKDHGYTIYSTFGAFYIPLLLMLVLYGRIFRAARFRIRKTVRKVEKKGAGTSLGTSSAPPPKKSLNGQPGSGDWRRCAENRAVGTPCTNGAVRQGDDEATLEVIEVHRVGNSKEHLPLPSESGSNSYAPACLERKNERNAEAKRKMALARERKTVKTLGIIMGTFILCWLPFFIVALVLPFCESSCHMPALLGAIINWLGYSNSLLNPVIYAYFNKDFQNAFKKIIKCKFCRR
Kind of test: Displacement of [3H]-8-OH-DPAT from 5-HT1A receptor in rat hippocampal membrane by liquid scintillation analysis. The test is classed as cell membranes, Hippocampus. In outline:
as §1

D(3) dopamine receptor (Homo sapiens), sequence (P35462 whole entry): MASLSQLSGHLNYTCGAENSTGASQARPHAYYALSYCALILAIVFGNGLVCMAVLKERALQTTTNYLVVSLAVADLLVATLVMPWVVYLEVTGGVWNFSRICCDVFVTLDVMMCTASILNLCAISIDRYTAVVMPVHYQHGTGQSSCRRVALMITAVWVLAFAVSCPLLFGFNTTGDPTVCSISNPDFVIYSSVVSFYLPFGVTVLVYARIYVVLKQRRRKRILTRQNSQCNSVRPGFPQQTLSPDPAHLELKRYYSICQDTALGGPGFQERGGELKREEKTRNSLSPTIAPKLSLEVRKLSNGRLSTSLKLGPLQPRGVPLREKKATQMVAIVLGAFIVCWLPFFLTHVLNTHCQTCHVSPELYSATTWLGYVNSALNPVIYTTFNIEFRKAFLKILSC
5-hydroxytryptamine receptor 7 (Homo sapiens), sequence (P34969 whole entry): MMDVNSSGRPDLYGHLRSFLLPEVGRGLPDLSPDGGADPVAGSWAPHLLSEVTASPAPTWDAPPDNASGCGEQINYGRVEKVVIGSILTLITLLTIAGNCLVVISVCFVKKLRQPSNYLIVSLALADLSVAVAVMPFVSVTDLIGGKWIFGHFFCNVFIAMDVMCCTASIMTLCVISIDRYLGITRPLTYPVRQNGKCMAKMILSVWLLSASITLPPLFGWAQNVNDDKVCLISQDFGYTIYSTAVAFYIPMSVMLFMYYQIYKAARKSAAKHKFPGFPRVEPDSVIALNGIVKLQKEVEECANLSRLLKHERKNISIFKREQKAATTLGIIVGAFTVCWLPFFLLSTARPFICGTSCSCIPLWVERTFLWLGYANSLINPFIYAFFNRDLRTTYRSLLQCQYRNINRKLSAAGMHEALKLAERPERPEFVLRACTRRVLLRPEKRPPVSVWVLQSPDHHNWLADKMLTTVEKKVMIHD
D(2) dopamine receptor, sequence (P61169 whole entry): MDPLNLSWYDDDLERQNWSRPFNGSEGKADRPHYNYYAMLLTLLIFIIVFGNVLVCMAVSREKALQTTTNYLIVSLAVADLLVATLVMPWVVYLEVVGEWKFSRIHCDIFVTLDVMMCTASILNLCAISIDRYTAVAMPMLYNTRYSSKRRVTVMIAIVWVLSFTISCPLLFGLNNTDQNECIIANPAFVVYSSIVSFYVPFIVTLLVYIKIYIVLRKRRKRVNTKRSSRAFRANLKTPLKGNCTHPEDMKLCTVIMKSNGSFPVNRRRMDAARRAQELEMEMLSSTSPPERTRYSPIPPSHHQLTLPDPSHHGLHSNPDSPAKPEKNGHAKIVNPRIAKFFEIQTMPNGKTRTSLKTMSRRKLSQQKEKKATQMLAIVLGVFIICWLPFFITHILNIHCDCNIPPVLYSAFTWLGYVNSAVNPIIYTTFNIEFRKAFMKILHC
D(1A) dopamine receptor (Homo sapiens), sequence (P21728 whole entry): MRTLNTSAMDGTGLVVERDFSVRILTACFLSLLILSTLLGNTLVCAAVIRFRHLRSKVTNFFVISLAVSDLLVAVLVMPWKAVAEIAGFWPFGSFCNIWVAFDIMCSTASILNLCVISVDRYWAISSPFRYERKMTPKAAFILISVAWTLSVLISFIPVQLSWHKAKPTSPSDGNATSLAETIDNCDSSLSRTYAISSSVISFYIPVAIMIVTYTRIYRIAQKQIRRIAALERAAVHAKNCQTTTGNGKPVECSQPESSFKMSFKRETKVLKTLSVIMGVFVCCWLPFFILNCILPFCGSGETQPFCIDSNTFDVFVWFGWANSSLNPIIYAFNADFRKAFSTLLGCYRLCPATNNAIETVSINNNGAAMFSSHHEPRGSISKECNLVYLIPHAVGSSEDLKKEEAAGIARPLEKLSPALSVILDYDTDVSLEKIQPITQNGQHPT
5-hydroxytryptamine receptor 2A (Homo sapiens), sequence (P28223 whole entry): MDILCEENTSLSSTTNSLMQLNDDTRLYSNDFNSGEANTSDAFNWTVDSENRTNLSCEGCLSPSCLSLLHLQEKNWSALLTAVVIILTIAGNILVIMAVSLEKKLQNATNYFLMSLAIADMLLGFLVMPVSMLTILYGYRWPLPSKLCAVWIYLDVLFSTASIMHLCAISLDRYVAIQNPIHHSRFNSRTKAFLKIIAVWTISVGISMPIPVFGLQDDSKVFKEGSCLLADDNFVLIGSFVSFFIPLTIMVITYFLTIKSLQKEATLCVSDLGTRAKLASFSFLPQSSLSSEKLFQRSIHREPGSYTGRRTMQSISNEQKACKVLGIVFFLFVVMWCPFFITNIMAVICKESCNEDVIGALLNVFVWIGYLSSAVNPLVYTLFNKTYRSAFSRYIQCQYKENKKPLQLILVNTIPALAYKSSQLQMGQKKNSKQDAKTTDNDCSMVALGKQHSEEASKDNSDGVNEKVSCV
5-hydroxytryptamine receptor 6 (Homo sapiens), sequence (P50406 whole entry): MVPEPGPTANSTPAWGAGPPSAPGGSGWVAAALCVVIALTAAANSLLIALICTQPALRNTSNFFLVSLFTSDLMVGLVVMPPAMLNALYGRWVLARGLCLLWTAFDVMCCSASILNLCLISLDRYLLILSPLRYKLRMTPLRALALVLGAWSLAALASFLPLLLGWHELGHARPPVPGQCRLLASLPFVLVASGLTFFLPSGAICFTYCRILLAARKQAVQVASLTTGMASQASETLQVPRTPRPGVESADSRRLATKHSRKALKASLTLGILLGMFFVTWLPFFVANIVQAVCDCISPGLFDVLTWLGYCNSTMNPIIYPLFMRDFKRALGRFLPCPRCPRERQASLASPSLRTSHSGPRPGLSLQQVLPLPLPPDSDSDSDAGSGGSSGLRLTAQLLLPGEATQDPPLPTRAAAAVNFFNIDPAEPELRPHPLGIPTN
5-hydroxytryptamine receptor 2A, sequence (P14842 whole entry): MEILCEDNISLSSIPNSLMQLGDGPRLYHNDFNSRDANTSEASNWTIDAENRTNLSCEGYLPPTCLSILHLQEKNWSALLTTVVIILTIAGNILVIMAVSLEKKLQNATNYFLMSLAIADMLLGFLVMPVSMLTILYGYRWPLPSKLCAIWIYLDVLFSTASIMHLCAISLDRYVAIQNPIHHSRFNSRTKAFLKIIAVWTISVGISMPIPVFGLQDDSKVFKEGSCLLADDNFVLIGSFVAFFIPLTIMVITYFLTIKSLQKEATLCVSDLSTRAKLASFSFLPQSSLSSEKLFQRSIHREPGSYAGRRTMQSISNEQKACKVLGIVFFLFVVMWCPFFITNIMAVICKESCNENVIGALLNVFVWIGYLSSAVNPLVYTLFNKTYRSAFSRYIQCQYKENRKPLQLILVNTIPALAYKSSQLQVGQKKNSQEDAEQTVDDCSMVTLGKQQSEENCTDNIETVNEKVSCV
Histamine H1 receptor (Homo sapiens), sequence (P35367 whole entry): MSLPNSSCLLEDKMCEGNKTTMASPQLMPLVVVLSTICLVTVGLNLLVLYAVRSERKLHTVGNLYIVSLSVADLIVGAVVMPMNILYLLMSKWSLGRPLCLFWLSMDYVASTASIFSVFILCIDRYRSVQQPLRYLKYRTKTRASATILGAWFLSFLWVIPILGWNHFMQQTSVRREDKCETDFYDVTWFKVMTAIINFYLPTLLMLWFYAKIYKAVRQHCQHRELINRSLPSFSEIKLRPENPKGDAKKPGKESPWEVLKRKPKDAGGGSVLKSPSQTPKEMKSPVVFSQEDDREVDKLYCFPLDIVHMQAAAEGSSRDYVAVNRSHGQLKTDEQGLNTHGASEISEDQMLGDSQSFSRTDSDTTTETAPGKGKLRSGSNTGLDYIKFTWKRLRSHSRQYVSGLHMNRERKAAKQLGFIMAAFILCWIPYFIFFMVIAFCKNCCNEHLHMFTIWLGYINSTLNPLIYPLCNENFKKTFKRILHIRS

Turning to `O=C1NC2(CCc3ccccc32)C(=O)N1CCCCN1CCN(c2cccc(Cl)c2)CC1` (stereo not drawn), the Ki in test [1] was found to be 21 nM; in test [7] it was 539 nM; in [12], 12 nM. Besides, the inhibition is 97% in [2]; 99% in test [3]; 91% in test [4]; 97% in test [5]; 98% in test [6]; 23% in [8]. In addition, the inhibition was determined as 90% in [9], 103% in test [10] and 101% in test [11].

On to `O=C1NC2(CCCc3ccccc32)C(=O)N1CCCCN1CCN(c2cccc(Cl)c2)CC1` (stereo not drawn), for which the Ki in test [1] stood at 27 nM; in test [7] it was 1100 nM; in test [12], 15 nM. The inhibition in test [2] came out at 99%; in [3] it was 100%; in [4] it was 95%; in [5], 93%; in test [6], 95%; in test [8], 37%. Also, the inhibition turned out to be 93% in test [9], 99% in test [10] and 102% in test [11].

For `COc1ccccc1N1CCN(CCCCN2C(=O)NC3(CCCc4ccccc43)C2=O)CC1` (stereo not drawn), the inhibition constant (Ki) in test [1] came out at 59 nM; in test [7], 59 nM; in [12] it was 2.2 nM. Moreover, the inhibition in [2] was 101%; in [3], 99%; in test [4], 87%; in test [5], 94%; in test [6], 69%; in [8], 29%. The inhibition in test [9] amounted to 98%; in [10], 98%; in test [11], 99%.

Turning to `COc1ccccc1N1CCN(CCCCN2C(=O)NC3(CCc4ccccc43)C2=O)CC1` (stereo not drawn), the Ki in test [1] was 98 nM; in [7] it was 104 nM; in test [12] it was 2.6 nM. The inhibition is 101% in test [2]; 98% in test [3]; 68% in test [4]; 96% in [5]; 100% in [6]; 3% in test [8]. Moreover, the inhibition came out at 95% in test [9], 103% in test [10] and 94% in test [11].
